Series [1] in a line: Stability in human plasma assessed as half life.
Series [2] addresses T1, Protein-lysine 6-oxidase (Homo sapiens, UniProt P28300).
T1 sequence (P28300 whole entry): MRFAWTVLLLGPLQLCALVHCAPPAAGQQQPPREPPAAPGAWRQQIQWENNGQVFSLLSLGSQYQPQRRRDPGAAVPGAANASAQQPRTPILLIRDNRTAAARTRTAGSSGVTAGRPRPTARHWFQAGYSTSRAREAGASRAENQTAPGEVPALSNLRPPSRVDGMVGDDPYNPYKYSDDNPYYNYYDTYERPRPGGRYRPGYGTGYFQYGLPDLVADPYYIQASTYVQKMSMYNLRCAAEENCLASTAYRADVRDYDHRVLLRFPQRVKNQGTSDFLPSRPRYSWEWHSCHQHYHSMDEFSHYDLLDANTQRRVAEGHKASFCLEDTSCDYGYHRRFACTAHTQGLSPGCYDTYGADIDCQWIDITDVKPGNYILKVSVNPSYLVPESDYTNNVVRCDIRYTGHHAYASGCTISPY
As to the kind of experiment: Inhibition of LOX in human IMR90 cells using putrescine as substrate preincubated with enzyme for 30 mins followed by substrate addition and measured every 2.5 mins for 30 mins by Amplex-Red oxidation assay. Type of series: cell-based. In outline: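 IMR90 fibroblasts grown in MEM/10% FBS to 80% confluence, then 48-72 h in phenol-red-free 0.1% FBS medium. Conditioned medium concentrated 40-fold (10 kDa). LOX and LOXL2 separated on a 50 kDa filter in 6 M urea/borate, then diluted back to 1.2 M urea. Preincubated 30 min at 37 °C with compound; Amplex Red/HRP/putrescine readout every 2.5 min over 30 min.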

For series [3], the target named is T2, Lysyl oxidase homolog 2 (Homo sapiens, UniProt Q9Y4K0).
T2 sequence (Q9Y4K0 whole entry): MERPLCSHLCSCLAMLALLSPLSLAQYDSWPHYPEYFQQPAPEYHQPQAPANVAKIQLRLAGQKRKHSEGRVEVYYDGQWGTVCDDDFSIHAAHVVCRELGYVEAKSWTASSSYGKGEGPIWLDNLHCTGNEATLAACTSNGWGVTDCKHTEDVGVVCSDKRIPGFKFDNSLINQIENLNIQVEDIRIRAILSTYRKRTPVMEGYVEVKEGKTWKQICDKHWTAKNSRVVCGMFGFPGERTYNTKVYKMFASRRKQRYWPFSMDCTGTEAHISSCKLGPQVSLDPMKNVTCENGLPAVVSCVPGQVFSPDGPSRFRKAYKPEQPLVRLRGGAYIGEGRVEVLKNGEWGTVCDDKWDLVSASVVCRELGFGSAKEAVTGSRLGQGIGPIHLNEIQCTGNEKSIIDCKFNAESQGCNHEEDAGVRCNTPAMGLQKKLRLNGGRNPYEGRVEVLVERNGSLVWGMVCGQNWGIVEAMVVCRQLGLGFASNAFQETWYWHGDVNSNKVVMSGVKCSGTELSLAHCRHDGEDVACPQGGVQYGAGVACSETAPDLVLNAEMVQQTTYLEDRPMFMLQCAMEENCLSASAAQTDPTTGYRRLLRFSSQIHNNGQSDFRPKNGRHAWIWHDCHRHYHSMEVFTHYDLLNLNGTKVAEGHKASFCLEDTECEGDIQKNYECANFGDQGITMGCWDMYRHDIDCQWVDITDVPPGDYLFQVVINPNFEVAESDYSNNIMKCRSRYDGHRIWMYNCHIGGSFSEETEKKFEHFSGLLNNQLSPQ
As to the kind of experiment: Inhibition of recombinant human C-terminal His-tagged […] (1-774 residues) expressed in mouse myeloma cells assessed as inhibition of collagen oxidation measured every 1 min for 3 hrs by Amplex-Red oxidation assay. In kind it is cell-based. The gist of the method:
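Rat tail type I collagen (1.5 mg/mL in 50 mM borate pH 8.2) combined with rhLOXL2 with or without inhibitor (BAPN 100 µM control). Amplex Red (120 µM)/HRP (1.5 U/mL) mix added. Fluorescence read every 1 min for 3 h at 37 °C; slope from the linear 20-40 min phase used for IC50.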

For `Cc1c(-c2cccc(S(=O)(=O)N(C)C)c2)c2cc(C(=O)O)ccc2n1C/C(F)=C/CN.Cl`, the half-life (commonly the time needed for the level to fall by half in the phase considered) in series [1] is > 2 h. The IC50 (as a rule, the midpoint of a concentration-inhibition curve) in series [2] was 1260 nM; in series [3], 13 nM.

Values taken from ChEMBL document CHEMBL4321820, “Identification and Optimization of Mechanism-Based Fluoroallylamine Inhibitors of Lysyl Oxidase-like 2/3” (J Med Chem, 2019).
